# Assay results from PMC4690987 (Journal of Medicinal Chemistry, 2015).
# Key:
# HIV-1 NL4-3 strain [1] = assay: Antiviral assay in HIV-1 infected TZM-bl cells; type: cell-based; conditions: for SI HIV-1 strain NL4-3: CC50 value/IC50 value
# Outline: (§1)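 TZM-bl cells (HeLa expressing CD4 and CCR5, with LTR-driven luciferase and β-galactosidase) were seeded at 1 ×10^4 cells/well in DMEM/10% FBS and left to adhere overnight. Cells were infected with HIV-1 NL4-3 or BaL at MOI 0.5, treated with serial dilutions of test compound, and incubated at 37 °C for 48 h. IC50 was taken as 50% inhibition of LTR-luciferase signal. CC50 came from parallel MTT on mock-infected cells. SI = CC50/IC50.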
# HIV-1 NL4-3 strain [2] = conditions: previous work ref 27, 30; cited from earlier work
# TZM-bl cells = conditions: values previously reported ref 27; cited from earlier work
# LTR-IV G4 [3] = assay: FRET melting assay; type: binding, HIV-1
# Outline: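 Oligonucleotide labelled with FAM at the 5′ end and TAMRA at the 3′ end, 0.25 μM, folded in lithium cacodylate buffer with 100 mM potassium, plus equimolar test compound. After equilibration at 4 °C, FAM emission was followed from 30 to 95 °C at 1 °C/min. Profiles were normalized, and Tm was the temperature at 0.5 normalized fluorescence.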
# LTR-III G4 [4] = assay: Circular dichroism; type: binding, HIV-1; conditions: 4:1 c-exNDI:DNA ratio, label-free oligonucleotide
# Outline: (§2)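 Unlabelled oligonucleotide, final 4 μM, in 10 mM lithium cacodylate pH 7.4 with 100 mM KCl, annealed at 95 °C for 5 min, then cooled gradually to room temperature. Test compound added to a final 16 μM. CD spectra taken at 230–320 nm (5 mm cell, average of 2 scans, buffer-corrected) while heating 20–95 °C at 5 °C/min. Tm calculated by van't Hoff two-state fit.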
# LTR-IV G4 [5] = assay: Circular dichroism; type: binding, HIV-1; conditions: 4:1 c-exNDI:DNA ratio, label-free oligonucleotide
# Outline: as §2
# hTel G4 [6] = assay: Circular dichroism; type: binding, human; conditions: 4:1 c-exNDI:DNA ratio, label-free oligonucleotide
# Outline: as §2
# [7] = tested on: LTR-III, LTR-IV, and hTel templates; assay: Taq polymerase stop assay; type: biochemical; conditions: 2 at 3.1–25.0 nM, K+ 100 mM
# Outline: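 A 5′-end-labelled primer was annealed to each template in lithium cacodylate buffer, with or without 100 mM KCl, by heating to 95 °C for 5 min and cooling gradually to room temperature so the templates folded into G4. A template unable to form G4 served as a control. Taq extension was run with or without test compound, and polymerase stop regions were read from the products.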
# LTR-III G4 [8] = assay: ESI-MS competition assay; type: binding, HIV-1; conditions: 2-fold molar excess of compound
# Outline: (§3)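 G4 oligonucleotides heat-denatured and folded overnight at room temperature in 10 mM KCl, 150 mM trimethylammonium acetate pH 6.8. Equimolar pairs of G4s incubated overnight at 4 °C with 2-fold excess test compound, then injected via HPLC into ESI-MS. Binding affinity = bound/(free + bound) ×100, from reconstructed-ion chromatogram areas. Bound includes one or two ligands; free includes K+ adducts.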
# LTR-IV G4 [9] = assay: ESI-MS competition assay; type: binding, HIV-1; conditions: 2-fold molar excess of compound
# Outline: as §3
# hTel G4 [10] = assay: ESI-MS competition assay; type: binding, human; conditions: 2-fold molar excess of compound
# Outline: as §3
# c-kit2 G4 = assay: ESI-MS competition assay; type: binding; conditions: 2-fold molar excess of compound
# Outline: as §3
# c-myc G4 = assay: ESI-MS competition assay; type: binding; conditions: 2-fold molar excess of compound
# Outline: as §3
# LTR-III G4 [11] = assay: SPR analysis; design: species or system HIV-1; conditions: read-out: KD LTR-III G4 (SPR); 25 °C, HEPES-KCl buffer, 1:1 binding model
# Outline: (§4)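 5′-biotinylated oligonucleotides folded (95 °C for 5 min, cooled to room temperature), diluted to 30 nM and captured on a streptavidin chip to about 500 RU, with an empty reference cell. Running buffer was 0.01 M HEPES pH 7.4, 0.2 M KCl, 3 mM EDTA. Test compound run at 25–200 nM, 30 μL/min, with 280 s contact and 360 s dissociation. Surface regenerated with 10 mM glycine pH 2.0. Sensorgrams buffer-corrected and fitted to a 1:1 model. At least two independent runs, χ2 below 0.2.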
# LTR-IV G4 [12] = assay: SPR analysis; design: species or system HIV-1; conditions: read-out: KD LTR-IV G4 (SPR); 25 °C, HEPES-KCl buffer, 1:1 binding model
# Outline: as §4
# hTel G4 [13] = assay: SPR analysis; design: species or system human; conditions: read-out: KD hTel G4 (SPR); 25 °C, HEPES-KCl buffer, 1:1 binding model
# Outline: as §4
# HIV-1 BaL strain = assay: Antiviral assay in HIV-1 infected TZM-bl cells; type: cell-based
# Outline: as §1
# Cytotoxicity assay = type: cell-based; conditions: human, uninfected (mock-infected) TZM-bl cells
# Outline: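 Run in parallel with the antiviral assay, under the same conditions but on uninfected TZM-bl cells (1 ×10^4 cells/well, seeded overnight, test compound in serial dilution, 37 °C, 48 h). Viability was read by MTT absorbance. CC50 was the concentration that reduced absorbance of mock-infected cells by 50%.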
# HIV-1 NL4-3 = assay: HIV-1 entry assay; type: cell-based; conditions: TZM-bl cells, virus production at 31 h pi; 2 50–100 nM, AZT 0.5 μg/mL, DS 100 μg/mL
# Outline: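 TZM-bl cells (HeLa stably expressing CD4, CCR5 and HIV-1 LTR-driven luciferase) were grown in DMEM/10% FBS. Cells were seeded at 1 × 10^4 per well and allowed to adhere overnight, then infected with HIV-1 NL4-3 at MOI 0.5 and kept at 37 °C. Test compound or reference agents were added at 0, 1 or 2 h pi. At 31 h cells were PBS-washed and virus production was read as LTR-luciferase RLU.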
# HIV-1 LTR promoter = assay: LTR-EGFP reporter assay in HeLa-Tat-III/LTR/d1EGFP cells; type: cell-based; conditions: noncytotoxic concentrations of 2 (62.5–250 nM), 48 h, FACS
# wt LTR promoter = assay: Luciferase reporter assay in 293T cells; type: cell-based, HIV-1; conditions: increasing amounts of 2, 24 h
# Outline: (§5)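 HEK293T cells, 9 ×10^4 per well, transfected 24 h after seeding with 100 ng of a promoterless Luc2 vector carrying the wt or M4+5 (G4-abolishing double point mutant) HIV-1 LTR. Test compound added 1 h after transfection at various concentrations for 24 h. Luciferase activity measured. Cells lysed in RIPA, and signals normalized to total protein (BCA).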
# [14] = tested on: M4 + 5 mutant LTR promoter (non-G4-forming); assay: Luciferase reporter assay in 293T cells; type: cell-based, HIV-1; conditions: increasing amounts of 2, 24 h
# Outline: as §5
compound,measurement,setting,value
"CN(C)c1ccc(Nc2c3ccc(NC(=O)CCN4CCCC4)cc3nc3cc(NC(=O)CCN4CCCC4)ccc23)cc1.Cl.Cl.Cl [Compound 1, BRACO-19]",SI HIV-1 strain NL4-3,HIV-1 NL4-3 strain [1],>3.5
same,IC50 (virus production in infected cells),HIV-1 NL4-3 strain [2],low μM range
same,average selectivity index (SI),HIV-1 NL4-3 strain [2],12
same,CC50,TZM-bl cells,> 12 µM
CN(C)CCCn1c(=O)c2ccc3c(=O)n(CCCN(C)C)c(=O)c4c5[nH]c6ccccc6[nH]c5c(c1=O)c2c34 [Compound 2],"stabilization (ΔTm, FRET) at 4-fold c-exNDI:DNA molar ratio","LTR-IV G4 [3]; 4-fold c-exNDI:DNA molar ratio, 25 °C is the maximum increase measurable, data not shown",above 25 °C
same,difference in stabilization of LTR-IV G4s vs hTel G4,"LTR-IV G4 [3]; FRET, equimolar amounts",≥ 6 °C
same,stabilization of LTR-III G4 by CD,LTR-III G4 [4],higher than 27 °C
same,stabilization of LTR-IV G4 by CD,LTR-IV G4 [5],higher than 27 °C
same,stabilization of hTel G4 by CD,hTel G4 [6],19.9 °C
same,Taq polymerase stop site,[7],intense stop site at the most 3′ G tract in each G4-forming template
same,binding affinity LTR-III,LTR-III G4 [8]; competing G4s LTR-III/LTR-IV,71
same,binding affinity LTR-III,LTR-III G4 [8]; competing G4s LTR-III/kit,33
same,binding affinity LTR-III,LTR-III G4 [8]; competing G4s LTR-III/myc,39
same,binding affinity LTR-IV,LTR-IV G4 [9]; competing G4s LTR-III/LTR-IV,25
same,binding affinity LTR-IV,LTR-IV G4 [9]; competing G4s LTR-IV/hTel,52
same,binding affinity LTR-IV,LTR-IV G4 [9]; competing G4s LTR-IV/kit,25
same,binding affinity LTR-IV,LTR-IV G4 [9]; competing G4s LTR-IV/myc,25
same,binding affinity cell G4 (hTel),hTel G4 [10]; competing G4s LTR-III/hTel,10
same,binding affinity cell G4 (hTel),hTel G4 [10]; competing G4s LTR-IV/hTel,25
same,binding affinity cell G4 (kit),c-kit2 G4; competing G4s LTR-III/kit,12
same,binding affinity cell G4 (kit),c-kit2 G4; competing G4s LTR-IV/kit,9
same,binding affinity cell G4 (myc),c-myc G4; competing G4s LTR-III/myc,45
same,binding affinity cell G4 (myc),c-myc G4; competing G4s LTR-IV/myc,44
same,Kd,LTR-III G4 [11],0.0032 µM
same,Kd,LTR-IV G4 [12],0.0061 µM
same,Kd,hTel G4 [13],0.0131 µM
same,SI HIV-1 strain NL4-3,HIV-1 NL4-3 strain [1],40
same,IC50,"HIV-1 NL4-3 strain [1]; read-out: IC50 HIV-1 strain NL4-3, MOI 0.5, 48 h, LTR-luciferase signal",0.0132 ± 0.0001 µM
same,SI HIV-1 strain BaL,HIV-1 BaL strain; CC50 value/IC50 value,14
same,IC50,"HIV-1 BaL strain; read-out: IC50 HIV-1 strain BaL, MOI 0.5, 48 h, LTR-luciferase signal",0.0362 ± 0.0043 µM
same,CC50,Cytotoxicity assay,0.532 ± 0.0117 µM
same,"antiviral activity as a function of time of addition (0, 1, 2 h pi)",HIV-1 NL4-3,No significant difference in the activity of the compound was observed at the tested times
same,inhibition of mean EGFP levels (LTR promoter activity),HIV-1 LTR promoter,up to 60%
same,inhibition of wt LTR luciferase activity,wt LTR promoter,up to 65%
same,effect on non-G4-forming mutant LTR (M4 + 5) luciferase activity,[14],no effect
